Measurements from ChEMBL document CHEMBL1149179, “Synthesis and biological evaluation of a new class of geldanamycin derivatives as potent inhibitors of Hsp90” (J Med Chem, 2004).
pIC50: −log10 of the molar value.

Experiments:
[1] = biological target: T1, Heat shock protein HSP90 (Homo sapiens, UniProt P07900+P08238); assay: Concentration required to inhibit biotin-GM binding to recombinant heat shock protein 90(rHsp90); type: protein assay
Summary of the method: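 rHsp90 coated in PBS overnight at 4 °C. Compound at 100–0.3 µM or DMSO for 60 min at 37 °C. Then 10 µM biotinylated geldanamycin 60 min and 20 µg/mL streptavidin-phycoerythrin 60 min, both at 37 °C, with washes between. Fluorescence read at ex 485/em 580 nm, minus an uncoated-well background. % binding inhibition calculated versus DMSO.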

[2] = biological target: T1, Heat shock protein HSP90; assay: […] human epidermal growth factor 2 (Her-2) degradation in MCF-7 cells; type: cell-based; settings: mcf7
Summary of the method: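 MCF7 cells in DMEM with 10% FBS and 10 mM HEPES, treated at 65–70% confluence with compound (1000 nM down to 3 nM, half-log steps) for 16 h. Trypsinized cells stained with PE anti-Her-2 or PE isotype control (1 µg/mL, 15 min). Flow cytometry with 10,000 events; control-subtracted mean fluorescence versus DMSO cells. EC50 = 50% Her-2 degradation; n = 2.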

[3] = biological target: T1, Heat shock protein HSP90; assay: Concentration required to inhibit Bis-ANS activity by recombinant heat shock protein 90 (rHSP90) conformational assay
Summary of the method: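 Compound at 100–0.3 µM or DMSO for 60 min at 37 °C, then bis-ANS (0.1 mM stock) for 30 min at 37 °C. Fluorescence read at ex 393/em 484 nm, minus a no-protein background. IC50 = 50% inhibition of bis-ANS signal versus DMSO; n = 2.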

[4] = Ratio of inhibitory concentration of rHsp90 and cell lysate Hsp90
[5] = test system: MCF7; assay: Inhibitory concentration of compound against MCF-7 cells by MTS assay; type: functional, cell-based; settings: Homo sapiens
Summary of the method: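 MCF7 cells seeded at 2000/well in DMEM with 10% FBS and left overnight to adhere; final culture volume 100 µL. Viability read with MTS/PMS (mixed 20:1, 20 µL per well) as A490 after 2-4 h, with cell-free medium plus MTS-PMS as background. % viable cells taken relative to untreated cells; IC50 is the concentration giving 50% viable cells; n = 2.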

[6] = biological target: T1, Heat shock protein HSP90; assay: Concentration of test compound required for inhibition of binding of rHsp90 in MCF-7 cell lysate; type: cell-based
Summary of the method: (§1)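 Lysate incubated ± compound 30 min at 4 °C, then with biotin-GM on streptavidin magnetic beads 1 h at 4 °C. Beads washed three times and boiled in SDS sample buffer. Bound Hsp90 detected by Western blot and band quantitation. IC50 taken as half-maximal inhibition of binding.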

[7] = biological target: T1, Heat shock protein HSP90; assay: Concentration of test compound required for half-maximal inhibition of binding of Heat shock 90 KD protein by MCF-7 cell lysate assay; type: cell-based; summary of the method: as §1

Row | IC50 [1] | IC50 [2] | IC50 [3] | Ratio [4] | IC50 [7] | Compound | pIC50 [5] | IC50 [6] | pIC50 [1]
1 | 15000 nM | 1700 nM | 20000 nM | – | – | CO[C@H]1/C=C\C=C(/C)C(=O)NC2=CC(=O)C(NC(=O)C(C)=O)=C(C[C@@H](C)C[C@H](OC)[C@H](O)[C@@H](C)/C=C(\C)[C@@H]1OC(N)=O)C2=O | – | – | –
2 | 17000 nM | 1700 nM | 3000 nM | 200 | – | CO[C@H]1/C=C\C=C(/C)C(=O)NC2=CC(=O)C(NC(=O)c3ccc(CN(C)C)cc3)=C(C[C@@H](C)C[C@H](OC)[C@H](O)[C@@H](C)/C=C(\C)[C@@H]1OC(N)=O)C2=O | < 4.52 | 15 nM | –
3 | 5000 nM | 800 nM | 8000 nM | 67 | 120 nM | CO[C@H]1/C=C\C=C(/C)C(=O)NC2=CC(=O)C(NC(=O)c3ccc(CN4CCN(C)CC4)cc3)=C(C[C@@H](C)C[C@H](OC)[C@H](O)[C@@H](C)/C=C(\C)[C@@H]1OC(N)=O)C2=O | – | – | –
4 | 1300 nM | 180 nM | 900 nM | – | – | COc1cccc(C(=O)NC2=C3C[C@@H](C)C[C@H](OC)[C@H](O)[C@@H](C)/C=C(\C)[C@H](OC(N)=O)[C@@H](OC)/C=C\C=C(/C)C(=O)NC(=CC2=O)C3=O)c1 | – | – | –
5 | 1000 nM | 500 nM | 1000 nM | 100 | 10 nM | CO[C@H]1/C=C\C=C(/C)C(=O)NC2=CC(=O)C(NC(=O)OCCCCN3CCOCC3)=C(C[C@@H](C)C[C@H](OC)[C@H](O)[C@@H](C)/C=C(\C)[C@@H]1OC(N)=O)C2=O | – | – | –
6 | – | 280 nM | 3000 nM | 43 | 70 nM | CO[C@H]1/C=C\C=C(/C)C(=O)NC2=CC(=O)C(c3ccccc3)=C(C[C@@H](C)C[C@H](OC)[C@H](O)[C@@H](C)/C=C(\C)[C@@H]1OC(N)=O)C2=O | – | – | 5.52
7 | 4000 nM | 200 nM | 3000 nM | – | – | CO[C@H]1/C=C\C=C(/C)C(=O)NC2=CC(=O)C(NC(=O)c3ccccc3)=C(C[C@@H](C)C[C@H](OC)[C@H](O)[C@@H](C)/C=C(\C)[C@@H]1OC(N)=O)C2=O | – | – | –

More lines, now with the values behind:

Row | Compound | IC50 [1] | IC50 [2] | IC50 [3] | Ratio [4] | IC50 [7] | pIC50 [5] | IC50 [6] | pIC50 [1]
8 | CO[C@H]1/C=C\C=C(/C)C(=O)NC2=CC(=O)C(c3cccs3)=C(C[C@@H](C)C[C@H](OC)[C@H](O)[C@@H](C)/C=C(\C)[C@@H]1OC(N)=O)C2=O | – | 250 nM | 1700 nM | 31 | 55 nM | – | – | 5.77
9 | CO[C@H]1/C=C\C=C(/C)C(=O)NC2=CC(=O)C(NC(=O)c3ccco3)=C(C[C@@H](C)C[C@H](OC)[C@H](O)[C@@H](C)/C=C(\C)[C@@H]1OC(N)=O)C2=O | 4000 nM | 500 nM | 4000 nM | – | – | – | – | –
10 | CCCN(CCC)Cc1ccc(C(=O)NC2=C3C[C@@H](C)C[C@H](OC)[C@H](O)[C@@H](C)/C=C(\C)[C@H](OC(N)=O)[C@@H](OC)/C=C\C=C(/C)C(=O)NC(=CC2=O)C3=O)cc1 | 3000 nM | 500 nM | 1200 nM | – | – | 6.30 | – | –
11 | CO[C@H]1/C=C\C=C(/C)C(=O)NC2=CC(=O)C(NC(=O)OCc3ccc(OC(C)=O)cc3)=C(C[C@@H](C)C[C@H](OC)[C@H](O)[C@@H](C)/C=C(\C)[C@@H]1OC(N)=O)C2=O | 1000 nM | 50 nM | 2500 nM | – | – | 7.40 | – | –
12 | CO[C@H]1/C=C\C=C(/C)C(=O)NC2=CC(=O)C(NC(=O)c3ccc(CN4CCN(C5CCCCC5)CC4)cc3)=C(C[C@@H](C)C[C@H](OC)[C@H](O)[C@@H](C)/C=C(\C)[C@@H]1OC(N)=O)C2=O | 5500 nM | 600 nM | 5800 nM | – | – | – | – | –
13 | CO[C@H]1/C=C\C=C(/C)C(=O)NC2=CC(=O)C(NC(=O)c3ccc(CN4CCc5ccccc5C4)cc3)=C(C[C@@H](C)C[C@H](OC)[C@H](O)[C@@H](C)/C=C(\C)[C@@H]1OC(N)=O)C2=O | 1000 nM | 200 nM | 1500 nM | – | – | – | – | –
14 | CO[C@H]1/C=C\C=C(/C)C(=O)NC2=CC(=O)C(NC(=O)c3ccc(CN4CCN(c5ccc(Cl)cc5)CC4)cc3)=C(C[C@@H](C)C[C@H](OC)[C@H](O)[C@@H](C)/C=C(\C)[C@@H]1OC(N)=O)C2=O | 1000 nM | 250 nM | 1000 nM | 111 | – | 6.82 | 9 nM | –
